From ChEMBL document CHEMBL4316598, “Synthesis, antiproliferative and apoptosis induction potential activities of novel bis(indolyl)hydrazide-hydrazone derivatives” (Bioorg Med Chem, 2019)
Active and inactive are the calls of the source. No cut-off for these calls is given here.

How the values were obtained:
HeLa [1] = assay: Cytotoxicity against human HeLa cells assessed as reduction in cell viability after 4 hrs by MTT assay; type: functional, cell-based
Procedure, shortened: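 MTT: 10,000–20,000 cells/well attached for 16 h, then washed twice with serum-free RPMI. Treated with 1–200 µM for 4 h, 3 parallel runs per concentration. MTT added for 2 h; medium partly removed and isopropanol added. A590 read. Viability = (A treated − A doxorubicin)/(A medium − A doxorubicin)×100. Mean of three experiments, triplicate wells each.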

MCF7 [2] = assay: Induction of apoptosis in human MCF7 cells assessed as early apoptotic cells at 1 uM after 8 hrs by annexin-V FITC/propidium iodide staining based flow cytometric analysis relative to control; type: functional
Procedure, shortened: (§1)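 Cells were grown in DMEM with 10% heat-inactivated FBS at 37 °C and 5% CO₂, then plated at 500,000 cells/well in 24-well plates. They were treated from a DMSO stock (DMSO ≤0.1%) for 8, 12 or 16 h. After a PBS wash, cells were resuspended in binding buffer (10 mM HEPES pH 7.4, 2.5 mM CaCl₂, 140 mM NaCl, 0.1% BSA), stained 40 min with FITC-annexin V, then with PI, and run on the flow cytometer immediately. Values are the mean of three independent experiments.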

MCF7 [3] = assay: Induction of apoptosis in human MCF7 cells assessed as late apoptotic cells at 1 uM after 8 hrs by annexin-V FITC/propidium iodide staining based flow cytometric analysis relative to control; type: functional; procedure, shortened: as §1
MCF7 [4] = assay: Induction of apoptosis in human MCF7 cells assessed as necrotic cells at 1 uM after 8 hrs by annexin-V FITC/propidium iodide staining based flow cytometric analysis relative to control; type: functional; procedure, shortened: as §1
MCF7 [5] = assay: Induction of apoptosis in human MCF7 cells assessed as late apoptotic cells at 1 uM after 12 hrs by annexin-V FITC/propidium iodide staining based flow cytometric analysis relative to control; type: functional; procedure, shortened: as §1
MCF7 [6] = assay: Induction of apoptosis in human MCF7 cells assessed as early apoptotic cells at 1 uM after 16 hrs by annexin-V FITC/propidium iodide staining based flow cytometric analysis relative to control; type: functional; procedure, shortened: as §1
HeLa [7] = assay: Induction of apoptosis in human HeLa cells assessed as necrotic cells at 1 uM after 8 hrs by annexin-V FITC/propidium iodide staining based flow cytometric analysis relative to control; type: functional; procedure, shortened: as §1
HeLa [8] = assay: Induction of apoptosis in human HeLa cells assessed as viable cells at 1 uM after 8 hrs by annexin-V FITC/propidium iodide staining based flow cytometric analysis relative to control; type: functional; details: read-out: Activity; procedure, shortened: as §1
HeLa [9] = assay: Induction of apoptosis in human HeLa cells assessed as necrotic cells at 1 uM after 16 hrs by annexin-V FITC/propidium iodide staining based flow cytometric analysis relative to control; type: functional; procedure, shortened: as §1
HeLa [10] = assay: Induction of nitric oxide production in human HeLa cells at 5 uM measured over 8 hrs by Griess reaction based assay relative to control; type: functional
Procedure, shortened: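 Cells seeded at 2×10^6 cells/well for 12 h, then exposed to 1, 5 and 10 μM compound for 8 h at 37 °C. Culture supernatant mixed with Griess reagent (0.002% N-1-naphthyl-ethylenediamine dihydrochloride, 0.5% sulfanilic acid, 14% glacial acetic acid). Nitrite read by absorbance at 550 nm and compared with vehicle group.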

HeLa [11] = assay: Effect on mitochondrial membrane potential in human HeLa cells assessed as shift change at 5 uM measured over 4 hrs by Rhodamine 123 dye-based fluorescence assay; type: functional, cell-based
Procedure, shortened: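 Mitochondrial potential: HeLa or MCF-7 cells treated with 5 µM (final) for 1, 2, 4 and 8 h. Rhodamine 123 added, cells incubated 30 min at 37 °C, washed with PBS, and analysed by flow cytometry. Fluorescence histogram shift is compared with control.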

MCF7 [12] = assay: Induction of caspase-dependent apoptosis in human MCF7 cells assessed as activation of caspase-9 at 1 to 3 uM after 24 hrs by Western blot analysis; type: functional, cell-based
Procedure, shortened: (§2)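 Cells were treated at 1, 3 and 5 µM for 24 h at 37 °C. Lysis was in ice-cold Triton X-100 buffer with protease and phosphatase inhibitors; nuclear proteins were extracted separately. Protein was quantified by BCA. Lysates were separated by electrophoresis, transferred to nitrocellulose and blocked in non-fat milk for 1 h. Primary antibody was applied overnight at 4 °C and secondary for 1 h at 28 °C. Detection was by enhanced chemiluminescence.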

HeLa [13] = assay: Induction of caspase-dependent apoptosis in human HeLa cells assessed as activation of caspase-7 at 1 to 3 uM after 24 hrs by Western blot analysis; type: functional, cell-based; procedure, shortened: as §2
HeLa [14] = assay: Induction of apoptosis in human HeLa cells assessed as change in Bcl-2 level at 1 to 3 uM after 24 hrs by Western blot analysis; type: functional, cell-based
Procedure, shortened: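 Western blot: HeLa cells treated 24 h at 37 °C, lysed on ice, protein quantified by BCA. Proteins separated by electrophoresis, transferred to nitrocellulose, blocked 1 h in non-fat milk. Primary antibody (Bcl2) applied overnight at 4 °C, secondary 1 h at 28 °C, detected by enhanced chemiluminescence.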

MCF7 [15] = assay: Induction of ROS generation in human MCF7 cells at 5 uM after 12 hrs by CM-H2DCFDA staining-based FACS analysis; type: functional, cell-based
Procedure, shortened: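 CM-H2DCFDA ROS: HeLa or MCF-7 cells at 2×10^6/well in 6-well plates treated with 5 μM (final) for 12 or 24 h at 37 °C. Cells harvested, washed with PBS, stained with CM-H2DCFDA in PBS 30 min at 37 °C, washed with ice-cold PBS. Read by FACScan with 488 nm argon laser.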

MCF7 [16] = assay: Induction of apoptosis in human MCF7 cells assessed as up-regulation of total p53 level at 5 uM after 12 hrs by sandwich ELISA; type: functional, cell-based
Procedure, shortened: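 Cells were treated at 5 µM for 12, 24 and 48 h. Lysis was in ice-cold lysis buffer with 1 mM PMSF (5 min on ice), followed by three freeze-thaw cycles and a 10 min spin at 4 °C. Acetylated and total p53 were measured in the supernatant by kit sandwich ELISA, read at 450 nm. The control index is sample absorbance divided by that of untreated cells at the same time. Values are mean ± SD of triplicate experiments.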

[17] = biological target: Mitogen-activated protein kinase; ERK1/ERK2 (Homo sapiens) (UniProt P27361+P28482); assay: Activation of ERK1/2 phosphorylation in human MCF7 cells assessed as increase in ratio of phosphorylated ERK1/2 to total ERK1/2 level at 5 uM in presence of ERK1/2 inhibitor PD98059 by ELISA; type: cell-based
Mitogen-activated protein kinase; ERK1/ERK2 (Homo sapiens), sequence (P27361 whole entry, looked up): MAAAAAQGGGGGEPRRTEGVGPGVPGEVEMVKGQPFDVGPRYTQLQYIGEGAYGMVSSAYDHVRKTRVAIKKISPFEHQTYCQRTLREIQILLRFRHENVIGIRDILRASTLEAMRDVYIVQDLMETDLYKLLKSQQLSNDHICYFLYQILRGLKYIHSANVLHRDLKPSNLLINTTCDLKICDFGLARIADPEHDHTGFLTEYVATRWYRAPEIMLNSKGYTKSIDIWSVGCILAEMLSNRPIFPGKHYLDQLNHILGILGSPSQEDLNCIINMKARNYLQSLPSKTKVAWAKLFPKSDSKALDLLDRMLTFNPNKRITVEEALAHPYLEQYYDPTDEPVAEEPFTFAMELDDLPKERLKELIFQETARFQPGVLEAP
Mitogen-activated protein kinase; ERK1/ERK2 (Homo sapiens), sequence (P28482 whole entry, looked up): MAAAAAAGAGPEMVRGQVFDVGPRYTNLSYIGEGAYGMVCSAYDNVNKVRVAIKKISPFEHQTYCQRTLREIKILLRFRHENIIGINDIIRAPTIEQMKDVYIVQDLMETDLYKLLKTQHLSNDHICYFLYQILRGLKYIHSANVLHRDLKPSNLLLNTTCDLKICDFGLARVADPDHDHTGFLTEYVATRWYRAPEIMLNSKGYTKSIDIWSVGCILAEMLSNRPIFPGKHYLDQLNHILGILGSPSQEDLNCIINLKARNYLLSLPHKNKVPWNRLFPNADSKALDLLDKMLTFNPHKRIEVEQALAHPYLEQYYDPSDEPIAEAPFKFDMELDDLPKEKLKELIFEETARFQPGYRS
Procedure, shortened: (§3)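 Cell-based ELISA: HeLa or MCF-7 cells (20×10^3/well) grown overnight at 37 °C, 5% CO2, treated with 5 μM, then fixed and blocked. Probed with rabbit anti-total and anti-phospho P38, JNK or ERK1/2 (1:100), then HRP anti-rabbit IgG. Result is the phospho/total ratio; inhibitor arms use […], […] or SP600125. n=3.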

[18] = biological target: MAP kinase p38 (Homo sapiens) (UniProt O15264+Q15759+Q16539+P53778); assay: Activation of MAPK p38 phosphorylation in human HeLa cells assessed as increase in ratio of phosphorylated p38 to total p38 level at 5 uM by ELISA; type: cell-based; procedure, shortened: as §3
MCF7 [19] = assay: Induction of ERK/MAPK signal transduction pathway in human MCF7 cells assessed as increase in p53 expression; type: cell-based

- Activity [17]: inactive
- Activity [18]: Active
Compound: Cn1cc(/C=N\NC(=O)c2cn(C)c3ccc(Br)cc23)c2ccccc21
- Activity (HeLa [1]): Dose-dependent effect
- IC50 (HeLa [1]; Homo sapiens, HeLa, 4 h, read-out: IC50): 1690 nM
- Activity (MCF7 [2]): 2.26%
- Activity (MCF7 [3]): 4.01%
- Activity (MCF7 [4]): 0.33%
- Activity (MCF7 [5]): 35.72%
- Activity (MCF7 [6]): 16.41%
- Activity (HeLa [7]): 0.57%
- viability at 1 µM (HeLa [8]): 68.8%
- Activity (HeLa [9]): 1.77%
- Activity (HeLa [10]): 42.4%
- Activity (HeLa [11]): Active
- Activity (MCF7 [12]): inactive
- Activity (HeLa [13]): inactive
- Activity (HeLa [14]): inactive
- Activity (MCF7 [15]): Active
- Activity (MCF7 [16]): Active
- Activity (MCF7 [19]): Active
